Experimental data: ChEMBL document CHEMBL1126742, “Syntheses of 5'-substituted analogues of carbocyclic 3-deazaadenosine as potential antivirals” (J Med Chem, 1993)
Values after ≈ are worked out from the molar mass of the structure shown.

Experiments:
Vero [1] = assay: Inhibitory concentration (reduction in cytopathic effect) against vaccinia virus (vero cell line); type: functional, cell-based; settings: Chlorocebus sabaeus
Outline: (§1)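 Antiviral activity was scored as inhibition of virus cytopathic effect (CPE) in the named host cells. IC50 is the drug concentration giving a 50% reduction in virus CPE.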

Vero [2] = assay: Virus rating against vaccinia virus (vero cell line); type: functional, Chlorocebus sabaeus
Outline: (§2)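 The virus rating is computed from CPE-inhibition data by the Huffman and Sidwell method. VR > 1 means definite to moderate activity; VR < 0.5 means no significant activity.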

Vero [3] = assay: Minimum toxic concentration against vaccinia virus (vero cell line); type: functional, Chlorocebus sabaeus
Outline: (§3)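 Host-cell toxicity was measured alongside the antiviral test. MTC is the lowest concentration of test compound giving a 50% reduction in percent survival of viable host cells.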

L929 [4] = assay: Inhibitory concentration (reduction in cytopathic effect) against vesicular stomatitis virus (L-929 cell line); type: functional, cell-based; settings: Mus musculus; outline: as §1
L929 [5] = assay: Minimum toxic concentration against vesicular stomatitis virus (L-929 cell line); type: functional, Mus musculus; outline: as §3
L929 [6] = assay: Virus rating against vesicular stomatitis virus (L-929 cell line); type: functional, Mus musculus; outline: as §2
LLC-MK2 [7] = assay: Virus rating against yellow fever virus (MK2 cell line); Evaluated by plaque reduction assay; type: functional, cell-based; settings: Cercopithecidae
LLC-MK2 [8] = assay: Inhibitory concentration (reduction in cytopathic effect) against yellow fever virus (MK2 cell line); type: functional, cell-based, Cercopithecidae; settings: Macaca mulatta; outline: as §1
LLC-MK2 [9] = assay: Minimum toxic concentration against yellow fever virus (MK2 cell line); type: functional, Cercopithecidae; outline: as §3
L929 [10] = assay: Inhibitory concentration (reduction in cytopathic effect) against vaccinia virus (L-929 cell line); type: functional, cell-based; settings: Mus musculus; outline: as §1
L929 [11] = assay: Minimum toxic concentration against vaccinia virus (L-929 cell line); type: functional, Mus musculus; outline: as §3
L929 [12] = assay: Virus rating against vaccinia virus (L-929 cell line); type: functional, Mus musculus; outline: as §2
Vero [13] = assay: Virus rating against vaccinia virus ( vero cell line); type: functional, Chlorocebus sabaeus; outline: as §2
Vaccinia virus = assay: Minimum inhibitory concentration against vaccinia virus; type: functional; settings: Orthopoxvirus vaccinia
[14] = tested on: Vesicular stomatitis virus; assay: Minimum inhibitory concentration against vesicular stomatitis virus; type: functional

SMILES | IC50 (Vero [1]) [mg/L] | VR (Vero [2]) | MTC50 (Vero [3]) [µg/mL] | IC50 (L929 [4]) [mg/L] | MTC50 (L929 [5]) [µg/mL] | VR (L929 [6]) | VR (LLC-MK2 [7]) | IC50 (LLC-MK2 [8]) [mg/L] | MTC50 (LLC-MK2 [9]) [µg/mL] | IC50 (L929 [10]) [mg/L] | MTC50 (L929 [11]) [µg/mL] | VR (L929 [12]) | VR (Vero [13]) | MIC (Vaccinia virus) [mg/L] | MIC [14] [mg/L]
Nc1nccc2c1ncn2[C@@H]1C[C@H](CBr)[C@H](O)C1O (stereo partly drawn) | 87 (≈ 266 µM) | 0.6 | 320 | 147 (≈ 449 µM) | 320 | 0.3 |  |  |  |  |  |  |  |  | 
C[C@H]1C[C@@H](n2cnc3c(N)nccc32)C(O)[C@H]1O (stereo partly drawn) | 3.1 (≈ 12.5 µM) | 1.4 | 100 | 100 (≈ 403 µM) | 100 | 1 | Evaluated by plaque reduction assay | 23 (≈ 92.6 µM) | 104 |  |  |  |  |  | 
OC[C@H]1C[C@@H](n2cnc3cnccc32)C(O)[C@H]1O (stereo partly drawn) |  |  |  | 49 (≈ 197 µM) | 79 | 0.7 | Evaluated by plaque reduction assay | 70 (≈ 281 µM) | 100 | 7 (≈ 28.1 µM) | 249 | 1 |  |  | 
NC(=O)[C@H]1C[C@@H](n2cnc3c(N)nccc32)C(O)[C@H]1O (stereo partly drawn) | 32 (≈ 115 µM) |  | 320 |  |  |  |  |  |  |  |  |  | 0.7 |  | 
NC[C@H]1C[C@@H](n2cnc3c(N)nccc32)C(O)[C@H]1O (stereo partly drawn) | 18 (≈ 68.4 µM) | 1 | 320 |  |  |  |  |  |  |  |  |  |  |  | 
Nc1nccc2c1ncn2[C@@H]1C[C@H](CCl)[C@H](O)C1O (stereo partly drawn) |  |  |  | 88 (≈ 311 µM) | 283 | 0.4 |  |  |  | 32 (≈ 113 µM) | 90 | 0.6 |  |  | 
Nc1nccc2c1ncn2[C@@H]1C[C@H](CO)[C@H](O)C1O (stereo partly drawn) |  |  |  |  |  |  |  |  |  |  |  |  |  | 20 (≈ 75.7 µM) | 20 (≈ 75.7 µM)
